Results from ChEMBL document CHEMBL2086248, “Synthesis of some novel 1-(2-naphthyl)-2-(imidazol-1-yl)ethanone oxime ester derivatives and evaluation of their anticonvulsant activity” (Eur J Med Chem, 2012).
Active and inactive are the calls of the source.

Columns and labels:
Mus musculus [1] = assay: Neurotoxicity in mouse assessed as motor impairment at 30 mg/kg, ip after 4 hrs by rotarod test; format: toxicity, organism-based; design: dose 30 mg/kg, route intraperitoneal; details: in vivo
Outline: (§1)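 Swiss albino mice (20-24 g) were dosed ip with a suspension in 30% aqueous PEG 400 and tested 0.5 h or 4 h later. They were placed on a knurled wooden rod 1 inch in diameter, rotating at 6 rpm. Toxicity meant failure to stay on the rod for at least 1 min in each of three trials. Scored as number toxic/number tested (4 mice at 0.5 h, 2 at 4 h).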

Mus musculus [2] = assay: Anticonvulsant activity in mouse assessed as protection against subcutaneous pentylenetetrazole-induced seizures at 30 mg/kg, ip after 0.5 hrs; format: functional, organism-based; design: dose 30 mg/kg
Outline: (§2)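 Swiss albino mice (20-24 g) were dosed ip with a suspension in 30% aqueous PEG 400 and challenged 0.5 h or 4 h later. Protection meant no threshold seizure (clonic spasms lasting at least 5 s). Scored as number protected/number tested, one mouse per dose and time.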

Mus musculus [3] = assay: Neurotoxicity in mouse assessed as motor impairment at 300 mg/kg, ip after 0.5 hrs by rotarod test; format: toxicity, organism-based; design: dose 300 mg/kg, route intraperitoneal; details: in vivo; outline: as §1
Mus musculus [4] = assay: Anticonvulsant activity in mouse assessed as protection against maximal electroshock-induced seizures at 100 mg/kg, ip after 0.5 hrs; format: functional, organism-based; design: dose 100 mg/kg
Outline: (§3)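 Swiss albino mice (20-24 g) received an ip suspension in 30% aqueous PEG 400 and were tested 0.5 h and 4 h after dosing. Shock was delivered through corneal electrodes from a constant current unit, with 0.9% saline dropped into the eyes first. Protection meant abolition of the hind limb tonic extension. Scored as number protected/number tested, one mouse per dose and time.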

Mus musculus [5] = assay: Neurotoxicity in mouse assessed as motor impairment at 300 mg/kg, ip after 4 hrs by rotarod test; format: toxicity, organism-based; design: dose 300 mg/kg, route intraperitoneal; details: in vivo; outline: as §1
Mus musculus [6] = assay: Anticonvulsant activity in mouse assessed as protection against subcutaneous pentylenetetrazole-induced seizures at 300 mg/kg, ip after 0.5 hrs; format: functional, organism-based; design: dose 300 mg/kg; outline: as §2
Mus musculus [7] = assay: Neurotoxicity in mouse assessed as motor impairment at 30 mg/kg, ip after 0.5 hrs by rotarod test; format: toxicity, organism-based; design: dose 30 mg/kg, route intraperitoneal; details: in vivo; outline: as §1
Mus musculus [8] = assay: Anticonvulsant activity in mouse assessed as protection against maximal electroshock-induced seizures at 30 mg/kg, ip after 0.5 hrs; format: functional, organism-based; design: dose 30 mg/kg; outline: as §3
Mus musculus [9] = assay: Anticonvulsant activity in mouse assessed as protection against maximal electroshock-induced seizures at 300 mg/kg, ip after 0.5 hrs; format: functional, organism-based; design: dose 300 mg/kg; outline: as §3
Mus musculus [10] = assay: Anticonvulsant activity in mouse assessed as protection against subcutaneous pentylenetetrazole-induced seizures at 30 mg/kg, ip after 4 hrs; format: functional, organism-based; design: dose 30 mg/kg; outline: as §2
Mus musculus [11] = assay: Neurotoxicity in mouse assessed as motor impairment at 100 mg/kg, ip after 0.5 hrs by rotarod test; format: toxicity, organism-based; design: dose 100 mg/kg, route intraperitoneal; details: in vivo; outline: as §1
Mus musculus [12] = assay: Neurotoxicity in mouse assessed as motor impairment at 100 mg/kg, ip after 4 hrs by rotarod test; format: toxicity, organism-based; design: dose 100 mg/kg, route intraperitoneal; details: in vivo; outline: as §1
Mus musculus [13] = assay: Anticonvulsant activity in mouse assessed as protection against maximal electroshock-induced seizures at 30 mg/kg, ip after 4 hrs; format: functional, organism-based; design: dose 30 mg/kg; outline: as §3
Mus musculus [14] = assay: Anticonvulsant activity in mouse assessed as protection against maximal electroshock-induced seizures at 300 mg/kg, ip after 4 hrs; format: functional, organism-based; design: dose 300 mg/kg; outline: as §3
Mus musculus [15] = assay: Anticonvulsant activity in mouse assessed as protection against maximal electroshock-induced seizures at 100 mg/kg, ip after 4 hrs; format: functional, organism-based; design: dose 100 mg/kg; outline: as §3
Mus musculus [16] = assay: Anticonvulsant activity in mouse assessed as protection against subcutaneous pentylenetetrazole-induced seizures at 100 mg/kg, ip after 0.5 hrs; format: functional, organism-based; design: dose 100 mg/kg; outline: as §2
Mus musculus [17] = assay: Anticonvulsant activity in mouse assessed as protection against subcutaneous pentylenetetrazole-induced seizures at 300 mg/kg, ip after 4 hrs; format: functional, organism-based; design: dose 300 mg/kg; outline: as §2
Mus musculus [18] = assay: Anticonvulsant activity in mouse assessed as protection against subcutaneous pentylenetetrazole-induced seizures at 100 mg/kg, ip after 4 hrs; format: functional, organism-based; design: dose 100 mg/kg; outline: as §2

Measured: Activity

O=C(O/N=C(\Cn1ccnc1)c1ccc2ccccc2c1)c1ccc(Cl)cc1
active: Mus musculus [10] | Mus musculus [17] | Mus musculus [18]
Non-toxic: Mus musculus [1] | Mus musculus [3] | Mus musculus [5] | Mus musculus [7] | Mus musculus [11] | Mus musculus [12]
inactive: all other assays above

CCCCCC(=O)O/N=C(\Cn1ccnc1)c1ccc2ccccc2c1.Cl
Non-toxic: Mus musculus [1] | Mus musculus [3] | Mus musculus [5] | Mus musculus [7] | Mus musculus [11] | Mus musculus [12]
inactive: all other assays above

CC(C)CC(=O)O/N=C(\Cn1ccnc1)c1ccc2ccccc2c1.Cl
Non-toxic: Mus musculus [1] | Mus musculus [3] | Mus musculus [5] | Mus musculus [7] | Mus musculus [11] | Mus musculus [12]
active: Mus musculus [4] | Mus musculus [9] | Mus musculus [14] | Mus musculus [15]
inactive: all other assays above

O=C1NC(=O)C(c2ccccc2)(c2ccccc2)N1 [PHENYTOIN]
Toxic: Mus musculus [3] | Mus musculus [5] | Mus musculus [12]
Non-toxic: Mus musculus [1] | Mus musculus [7] | Mus musculus [11]
inactive: Mus musculus [2] | Mus musculus [6] | Mus musculus [10] | Mus musculus [16] | Mus musculus [17] | Mus musculus [18]
active: all other assays above

Cl.O=C(/C=C/c1ccccc1)O/N=C(\Cn1ccnc1)c1ccc2ccccc2c1
Non-toxic: Mus musculus [1] | Mus musculus [3] | Mus musculus [5] | Mus musculus [7] | Mus musculus [11] | Mus musculus [12]
active: Mus musculus [4] | Mus musculus [8] | Mus musculus [9]
inactive: all other assays above

O=C(O/N=C(\Cn1ccnc1)c1ccc2ccccc2c1)c1cccc(Br)c1
Non-toxic: Mus musculus [1] | Mus musculus [3] | Mus musculus [5] | Mus musculus [7] | Mus musculus [11] | Mus musculus [12]
active: Mus musculus [4] | Mus musculus [9]
inactive: all other assays above

Cl.O=C(ON=C(Cn1ccnc1)c1ccc2ccccc2c1)C1CCCCC1 (mixture of isomers)
active: Mus musculus [4] | Mus musculus [6] | Mus musculus [9] | Mus musculus [16]
Non-toxic: Mus musculus [1] | Mus musculus [3] | Mus musculus [5] | Mus musculus [7] | Mus musculus [11] | Mus musculus [12]
inactive: all other assays above

CCCC(CCC)C(=O)[O-].[Na+] [VALPROATE SODIUM]
active: Mus musculus [6] | Mus musculus [9]
Non-toxic: Mus musculus [1] | Mus musculus [3] | Mus musculus [5] | Mus musculus [7] | Mus musculus [11] | Mus musculus [12]
inactive: all other assays above

CCCC(=O)O/N=C(\Cn1ccnc1)c1ccc2ccccc2c1.Cl
Non-toxic: Mus musculus [1] | Mus musculus [5] | Mus musculus [7] | Mus musculus [11] | Mus musculus [12]
active: Mus musculus [4] | Mus musculus [8] | Mus musculus [9] | Mus musculus [14] | Mus musculus [17]
Toxic: Mus musculus [3]
inactive: all other assays above

COc1ccc(C(=O)O/N=C(\Cn2ccnc2)c2ccc3ccccc3c2)cc1
active: Mus musculus [6]
Non-toxic: Mus musculus [1] | Mus musculus [3] | Mus musculus [5] | Mus musculus [7] | Mus musculus [11] | Mus musculus [12]
inactive: all other assays above

CCCC(CCC)C(=O)ON=C(Cn1ccnc1)c1ccc2ccccc2c1.Cl (mixture of isomers)
Non-toxic: Mus musculus [1] | Mus musculus [3] | Mus musculus [5] | Mus musculus [7] | Mus musculus [11] | Mus musculus [12]
active: Mus musculus [4] | Mus musculus [6] | Mus musculus [8] | Mus musculus [9] | Mus musculus [14] | Mus musculus [17]
inactive: all other assays above

C/C=C(\C)C(=O)O/N=C(\Cn1ccnc1)c1ccc2ccccc2c1.Cl
active: Mus musculus [17]
Non-toxic: Mus musculus [1] | Mus musculus [3] | Mus musculus [5] | Mus musculus [7] | Mus musculus [11] | Mus musculus [12]
inactive: all other assays above
